The values below come from ChEMBL document CHEMBL4513216, “Probing the Open Global Health Chemical Diversity Library for Multistage-Active Starting Points for Next-Generation Antimalarials” (ACS Infect Dis, 2020).

A short description of the data set: Toxicity liver stage against HepG2, at 10uM. Set-up: test concentration 10 uM, cell line HepG2-A16-CD81EGFP. The settings on record: human, HepG2-A16-CD81EGFP cells; read-out: INHIBITION
It is filed as cell-based. In a few lines:
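Uninfected HepG2-A16-CD81EGFP cells, 3 × 10^3 per well, 1536-well, plated on prespotted compound at 10 μM final, parasite-free screening media added to match infected plates; puromycin 10 μM positive, DMSO 0.5% negative; run in parallel with 48 h PbLuc assay at 37 °C, 5% CO2; viability by CellTiter-Glo luminescence, normalized to controls.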
Turning to `F[C@@H]1CN(Cc2nccs2)C[C@@H]1OCc1nc2cnccc2[nH]1`, the cytotoxicity at 10 µM was found to be 4.15%.
For `Cn1nc(Br)nc1Sc1ccccc1NC(=O)C1CC1`, the cytotoxicity at 10 µM amounted to 3.62%.
Consider `O=C(NC1CCCCC1)c1cc(Br)cnc1N1CCCCC1`, for which the cytotoxicity at 10 µM stood at 2.22%.
`COc1nn(C)cc1C(=O)N1CCC(c2nnc(C(C)C)o2)CC1`: the cytotoxicity at 10 µM was 13.5%.
As to `O=C(NCc1c(F)cccc1F)C1CN(C(=O)c2cnccn2)C1`, the cytotoxicity at 10 µM is -12.2%.
As for `CCOC(=O)CNC(=O)C1CN(C(=O)c2cnccn2)C1`, the cytotoxicity at 10 µM was found to be 2.63%.
Under `O=C(Cc1cccs1)NCC1(O)CCc2ccccc2C1` (stereo unspecified) stands -10.1%; under `CCS(=O)(=O)N1CCC2(CCN(CC(=O)N(C)C)C2=O)CC1`, 5.68%; under `O=C(c1ccnnc1)N1C[C@@H](OCc2cccnc2)[C@H]2OCCC[C@H]21`, 5.03%.
As for `O=C(C1CCN(c2nc3nc[nH]c(=O)c3s2)CC1)N1CCCCC1`, the cytotoxicity at 10 µM was -5.55%.
In the case of `Cc1nn(C)c(=O)c2nn(-c3cccc(Cl)c3)c(C)c12`, the cytotoxicity at 10 µM is 3.79%.
For the molecule `CC(C)N1CCc2c(C#N)c(NCc3ccco3)n3cnnc3c2C1`, the cytotoxicity at 10 µM was -2.02%.
Regarding `CN1[C@H](Cn2cccn2)C[C@@H]2CN(C(=O)Cc3cccs3)CC[C@@H]21`, the cytotoxicity at 10 µM amounted to 9.58%.
On to `O=C1CC2(CCCCN2C(=O)c2ccsc2)CN1CC1CC1` (stereo unspecified), for which the cytotoxicity at 10 µM came out at 2.84%.
As for `Cc1cn([C@@H]2CC3(CCNCC3)OC[C@@]2(C)O)c(=O)[nH]c1=O`, the cytotoxicity at 10 µM is -5.6%.
The figure for `O=C1CCOC[C@]2(CN(Cc3ccccc3)C[C@H]2c2ccccc2)N1` is -14.1%; for `Cc1noc(C)c1-c1nc(C2CCCN(C(=O)CN)C2)ccc1CO` (stereo unspecified) it is -3.11%; for `CCn1cc(S(=O)(=O)N2CCC(C3CCCCN(C)C3=O)CC2)c(C)n1` (stereo unspecified) it is 6.58%.
Turning to `CN([C@@H]1CC[C@@H](N2CCCC2)[C@@H]1O)S(=O)(=O)c1ccccc1`, the cytotoxicity at 10 µM is -4.29%.
As for `NC(=O)CN1CCCC(c2ccnc(Nc3ncccn3)c2)C1` (stereo unspecified), the cytotoxicity at 10 µM turned out to be 10.1%.
Take `Cc1ccc(CN2CCCC(c3nn(C)c4nccnc34)C2)s1` (stereo unspecified): the cytotoxicity at 10 µM was -10.6%.
In the case of `CC(C)C(=O)N1Cc2ccccc2CC2(CCCN2C)C1` (stereo unspecified), the cytotoxicity at 10 µM was 4.51%.
Turning to `COc1cc(Br)c(S(=O)(=O)NC(=O)C(C)OC)cc1OC` (stereo unspecified), the cytotoxicity at 10 µM was -22.9%.
Under `Cc1ccccc1CN1CCCN(S(=O)(=O)N(C)C2CCCCC2)CC1` stands 11.5%; under `COc1cc(C(=O)O)ccc1OCC(=O)NCCc1ccccc1`, -10.6%; under `COC(=O)c1sc(C(NC(=O)c2ccccc2)C2CC2)nc1C` (stereo unspecified), 0.0726%.
Under `Cc1nn(C)c(C)c1C1COCCN1C(=O)CSC(C)(C)C` (stereo unspecified) stands 4.22%; under `COc1ccc(NC(=O)N2CCC(c3nnc[nH]3)CC2)cc1C`, 15.8%.
Under `Cc1cccc(CCC(=O)Nc2ccnn2C2CCS(=O)(=O)C2)c1` (stereo unspecified) stands 0.499%.
On to `O=C(NCCNc1ccccn1)NC1CCOC2(CCCCC2)C1` (stereo unspecified), for which the cytotoxicity at 10 µM was -8.8%.
Regarding `NC(=O)C1CN(c2ccc3cc(Br)ccc3n2)CCO1` (stereo unspecified), the cytotoxicity at 10 µM is 4.94%.
`COCCn1cc(C(=O)N2CCCC2c2noc(C)n2)ccc1=O` (stereo unspecified): the cytotoxicity at 10 µM was -9.8%.
Regarding `Cc1ccc(NC(C)C(=O)N(C)Cc2cccc(F)c2)cc1C(N)=O` (stereo unspecified), the cytotoxicity at 10 µM was 11.4%.
With `CCOc1ncccc1CNC(=O)CN1CCCCCC1=O`, the cytotoxicity at 10 µM was determined as 2.92%.
For `CC(C)Cc1noc(CN2CCCN(C(=O)c3ccccc3Cl)CC2)n1`, the cytotoxicity at 10 µM is -5.95%.
The figure for `CCc1csc(C2CCCN(C(=O)c3ccc(OC)nc3)C2)n1` (stereo unspecified) is 4.65%; for `CN(C(=O)CCc1ccsc1)S(C)(=O)=O` it is 0.347%; for `COc1ccc(C(C)NC(=O)Nc2nccs2)cc1OC` (stereo unspecified) it is 4.37%.
Take `CC(NC(=O)c1cccnc1N(C)C)c1ccccc1Br` (stereo unspecified): the cytotoxicity at 10 µM stood at 17.7%.
Consider `CCc1nc(CNC(C)(CO)C2CCCCC2)no1` (stereo unspecified), for which the cytotoxicity at 10 µM is -13.1%.
As for `CC(=O)N1CCN(C(=O)CNc2cccc(OC(F)F)c2C)CC1`, the cytotoxicity at 10 µM is -11.4%.
For the molecule `Cc1cc(S(=O)(=O)NCC[S+](C)[O-])c(F)cc1F` (stereo unspecified), the cytotoxicity at 10 µM is -4.23%.
`O=C1CCN(C(=O)CCc2cc(Br)cs2)CCN1`: the cytotoxicity at 10 µM is -2.1%.
`CCN(Cc1csc(CS(C)(=O)=O)n1)c1cccc(CO)c1`: the cytotoxicity at 10 µM is -10%.
In the case of `CC(Cn1cccn1)NCc1nc(-c2ccc3c(c2)OCO3)no1` (stereo unspecified), the cytotoxicity at 10 µM was -12.4%.
Under `O=C(Nc1ncn(Cc2cccc(Br)c2)n1)C1CCC1` stands 11.4%; under `c1cnc(N2CCc3onc(CN4CCCC4)c3C2)cn1`, -3.09%; under `Cc1nnc([C@@]23CCO[C@@H]2CCN(Cc2nccs2)C3)o1`, -104%.
`Cc1cc(C(=O)N2CCn3c(COCC4CCCC4)cnc3C2C)on1` (stereo unspecified): the cytotoxicity at 10 µM is 3.18%.
Under `NC(=O)c1cnc2n1CCN(C(=O)c1cccc(Cn3cccn3)c1)C2` stands 4.35%.
For `CN(Cc1ccc(-n2cccn2)cc1)Cc1cnc(N(C)C)nc1`, the cytotoxicity at 10 µM was -1.28%.
Under `COc1cc(O)ccc1CN1CCN(C2CCc3ccccc3C2)CC1` (stereo unspecified) stands -1.33%; under `Cc1cc(N2CCCN(C(=O)CSCC3CC3)CC2)ccn1`, -1.9%; under `Cc1cc(C(=O)N2CCC(n3nc(C)cc3C)C2)c2ccc(F)cc2n1` (stereo unspecified), -5.08%.
Turning to `O=C1CCC2(CCCN(C(=O)c3ccoc3)C2)CN1Cc1ccncc1` (stereo unspecified), the cytotoxicity at 10 µM is 3.06%.
The figure for `COc1ccc(F)c(CNC2CCCc3nc(N(C)C)ncc32)c1` (stereo unspecified) is 1.81%.
In the case of `O=C(NCc1cnn2cccnc12)C1CC(=O)N(Cc2cccnc2)C1` (stereo unspecified), the cytotoxicity at 10 µM worked out at 8.21%.
The figure for `COc1ccc(OC)c(CNC2CCCc3nc(N(C)C)ncc32)c1` (stereo unspecified) is -11.2%; for `CCc1nc(C)sc1CN1CCc2[nH]nc(-c3ccc(F)c(F)c3)c2C1` it is 5.57%.
Turning to `COc1ccccc1N1CCN(Cc2ncc(C)c(OC)c2C)CC1=O`, the cytotoxicity at 10 µM turned out to be 6.18%.
As to `CSc1ccccc1C(=O)N(C)Cc1nncn1C(C)C`, the cytotoxicity at 10 µM worked out at 3.92%.
Take `O=C(CCc1ccco1)N1CCC(Oc2ccccc2)(C(=O)O)CC1`: the cytotoxicity at 10 µM amounted to 1.46%.
On to `Cn1ccc2c(-c3ccc(NCCO)nn3)ccnc21`, for which the cytotoxicity at 10 µM is -5.56%.
On to `Cc1nc2ccccc2n1Cc1cc(C(=O)N(C)C2CCOCC2)no1`, for which the cytotoxicity at 10 µM stood at 25.7%.
Take `CCN(CC)CCn1ccnc1-c1[nH]cnc1C`: the cytotoxicity at 10 µM is -8.88%.
With `CNS(=O)(=O)c1ccsc1C(=O)OC`, the cytotoxicity at 10 µM stood at 7.54%.
As for `Cc1ccc(CN2CCN(C(=O)c3ccccc3O)C(C)C2=O)cc1` (stereo unspecified), the cytotoxicity at 10 µM came out at 6.31%.
As to `CNC(=O)COc1cccc(CNC(=O)c2c(C)noc2C(C)C)c1`, the cytotoxicity at 10 µM was -2.8%.
Take `O=C(Cc1cccc(F)c1)NCCNc1ncccn1`: the cytotoxicity at 10 µM was -6.71%.
Under `Cc1nc(C)n(CC2CN(Cc3cccc4ccccc34)CCO2)n1` (stereo unspecified) stands -2.64%.
For the molecule `Cc1noc(C)c1CCC(=O)N1CCCC(n2cccn2)C1` (stereo unspecified), the cytotoxicity at 10 µM was -7.81%.
Under `Cn1cccc1C1CCCCCN1C(=O)c1ccc(NC2CC2)nc1` (stereo unspecified) stands -9.24%; under `CCNc1cc2c(nn1)CCN(C(=O)c1cccc(CSC)c1)C2`, -12.7%; under `CN(Cc1noc(C2CC2)n1)C1CCN(CCn2cc(C#N)cn2)C1` (stereo unspecified), -9.1%.
Under `Cc1nn(C)c(Cl)c1C1CCCN1C(=O)c1cccn1C` (stereo unspecified) stands -5.53%; under `CC(=O)Nc1nc(C(=O)N2CCCC2Cn2cccn2)cs1` (stereo unspecified), -5.42%; under `Cc1cccc(C(=O)N(C)C2CCN(c3ccccn3)CC2)c1C`, 1.84%.
Consider `Cc1noc(CN2CCN(C(=O)c3ccccn3)CC2)n1`, for which the cytotoxicity at 10 µM turned out to be 1.35%.
As for `CCOCCCn1c(NC(=O)c2ccc(C)nc2)nc2ccccc21`, the cytotoxicity at 10 µM was -6.95%.
Turning to `Cc1nn(C)c(C)c1C1COCCN1C(=O)c1ccccc1` (stereo unspecified), the cytotoxicity at 10 µM was -10.2%.
Consider `CN(CC(=O)N(C)C1CCCCC1)C1CCc2ccccc21` (stereo unspecified), for which the cytotoxicity at 10 µM is -7.44%.
Under `Cc1nccn1CCCC(=O)N1CCC(Nc2cccnn2)CC1` stands -17.3%; under `CCCc1nnsc1C(=O)N1CCN(CC(O)C2CC2)CC1` (stereo unspecified), -7.78%; under `c1ccc(N2CC[C@H](OCC3CC3)[C@@H]2Cc2cccnc2)nc1`, 7.53%.
As to `CNC(=O)[C@H]1C[C@@H]2CN(C(=O)c3ccccn3)C[C@@H]2N1S(C)(=O)=O`, the cytotoxicity at 10 µM is -1.37%.
The figure for `CS(=O)(=O)NCc1cc(=O)n2c(n1)CN(CC1CC1)CCC2` is -104%; for `Cc1ccsc1CN1CC[C@H]2OCC[C@@]2(C(=O)N2CCCO2)C1` it is -4%.
On to `O=S(=O)(C1CC1)N1CCO[C@H]2[C@@H](Oc3cccnc3)CC[C@@H]21`, for which the cytotoxicity at 10 µM was -5.96%.
`O=C1CO[C@@H]2CN(CC3CCOCC3)C[C@H]2N1CC1CC1`: the cytotoxicity at 10 µM was 1.57%.
Consider `Cc1nc(CN2CCO[C@@H]3CN(Cc4cccs4)C[C@@H]3C2)cs1`, for which the cytotoxicity at 10 µM turned out to be 6.11%.
Take `CCN1Cc2ccccc2CC2(CCN(CC(=O)O)CC2)C1=O`: the cytotoxicity at 10 µM is -4.87%.
`COCCN1CCc2ncnc(OC(C)C)c2CC1`: the cytotoxicity at 10 µM amounted to 8.26%.
Consider `Cc1occc1C(=O)N1CCC2(CCCN(c3ncc(F)cn3)C2)C1` (stereo unspecified), for which the cytotoxicity at 10 µM is -102%.
The figure for `COCC1CC2(CCN(Cc3cnn(C)c3)CC2)CN1C(C)C` (stereo unspecified) is 2.91%.
As to `CC(C)N1[C@H](Cn2cncn2)C[C@@H]2CN(Cc3nccn3C)CC[C@@H]21`, the cytotoxicity at 10 µM was -106%.
Regarding `CC(C)CS(=O)(=O)N1C[C@@H]2C[C@H](C(=O)N(C)C)[C@H](C1)O2`, the cytotoxicity at 10 µM is 8.66%.
